Drawing on ChEMBL document CHEMBL1148277, “Synthesis and pharmacological evaluation of 3-(3,4-dichlorophenyl)-1-indanamine derivatives as nonselective ligands for biogenic amine transporters” (J Med Chem, 2004), this text covers Ki for eight compounds.

For test [1], the target named is T1, Sodium-dependent serotonin transporter (Rattus norvegicus, UniProt P31652). In words: Reuptake inhibitory activity against Serotonin transporter. The method in brief:
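[³H]5-HT uptake in crude synaptosomes from rat whole brain minus caudate, in Krebs phosphate buffer pH 7.4 with 1 mg/mL ascorbic acid and 50 μM pargyline. Stopped after 30 min by Tris-HCl/NaCl wash buffer and rapid GF/B filtration. Run twice, each in triplicate.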

Test [2] addresses T1, Sodium-dependent serotonin transporter. Description: (§1) Displacement of [125I]RTI-55 from serotonin transporter of frozen rat caudate membranes. The format is cell membranes, Membrane. In a few lines: (§2)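 Rat caudate membranes as stated in the lines. For NET binding, 5 mM KCl and 300 mM NaCl were added. Radioligand was in protease inhibitors (chymostatin, leupeptin, EDTA, EGTA). Ended by filtration over PEI-presoaked GF/B filters; Ki derived.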

The target of test [3] is T2, Sodium-dependent dopamine transporter (Rattus norvegicus, UniProt P23977). Description: Binding affinity for DA transporter using [125I]RTI-55 in frozen rat caudate membranes. It counts as cell membranes. The method in brief:
as §2

The target of test [4] is T3, Norepinephrine transporter (Rattus norvegicus, UniProt Q9WTR4). Description: Reuptake inhibitory activity against NE transporter. The format is functional.
The target of test [5] is T3, Norepinephrine transporter. Description: Displacement of from norepinephrine transporter of frozen rat caudate membranes. It counts as cell membranes, Membrane. In a few lines:
as §2

The target in test [6] is T2, Sodium-dependent dopamine transporter. Description: Reuptake inhibitory activity against dopamine DA transporter.
The target of test [7] is T1, Sodium-dependent serotonin transporter. The description is as §1. The format is cell membranes, Membrane. In a few lines:
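Rat caudate membranes as stated in the lines. Incubated 18–24 h at 4 °C to equilibrium with radioligand and test drug in 55.2 mM sodium phosphate buffer, pH 7.4, with 1 mg/mL BSA. For NET binding, 5 mM KCl and 300 mM NaCl were added. Radioligand was in protease inhibitors (chymostatin, leupeptin, EDTA, EGTA). Ended by filtration over PEI-presoaked GF/B filters; Ki derived.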
This is another data set of the same source.

T3 sequence (Q9WTR4 whole entry): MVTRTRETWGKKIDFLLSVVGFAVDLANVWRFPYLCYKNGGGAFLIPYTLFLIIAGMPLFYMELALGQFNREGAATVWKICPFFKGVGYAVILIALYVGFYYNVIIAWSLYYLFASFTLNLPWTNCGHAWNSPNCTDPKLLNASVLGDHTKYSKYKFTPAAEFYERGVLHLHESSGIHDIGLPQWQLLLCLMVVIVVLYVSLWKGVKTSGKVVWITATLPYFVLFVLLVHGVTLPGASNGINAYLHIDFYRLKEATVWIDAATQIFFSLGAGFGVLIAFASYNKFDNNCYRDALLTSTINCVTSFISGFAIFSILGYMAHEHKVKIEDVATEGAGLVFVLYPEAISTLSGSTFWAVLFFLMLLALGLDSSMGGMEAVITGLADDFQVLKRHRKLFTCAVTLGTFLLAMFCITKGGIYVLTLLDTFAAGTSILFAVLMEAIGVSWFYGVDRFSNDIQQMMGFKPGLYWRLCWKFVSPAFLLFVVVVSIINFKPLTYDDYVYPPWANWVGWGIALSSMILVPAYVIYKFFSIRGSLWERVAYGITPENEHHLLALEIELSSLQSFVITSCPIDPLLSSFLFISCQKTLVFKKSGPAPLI
T2 sequence (P23977 whole entry): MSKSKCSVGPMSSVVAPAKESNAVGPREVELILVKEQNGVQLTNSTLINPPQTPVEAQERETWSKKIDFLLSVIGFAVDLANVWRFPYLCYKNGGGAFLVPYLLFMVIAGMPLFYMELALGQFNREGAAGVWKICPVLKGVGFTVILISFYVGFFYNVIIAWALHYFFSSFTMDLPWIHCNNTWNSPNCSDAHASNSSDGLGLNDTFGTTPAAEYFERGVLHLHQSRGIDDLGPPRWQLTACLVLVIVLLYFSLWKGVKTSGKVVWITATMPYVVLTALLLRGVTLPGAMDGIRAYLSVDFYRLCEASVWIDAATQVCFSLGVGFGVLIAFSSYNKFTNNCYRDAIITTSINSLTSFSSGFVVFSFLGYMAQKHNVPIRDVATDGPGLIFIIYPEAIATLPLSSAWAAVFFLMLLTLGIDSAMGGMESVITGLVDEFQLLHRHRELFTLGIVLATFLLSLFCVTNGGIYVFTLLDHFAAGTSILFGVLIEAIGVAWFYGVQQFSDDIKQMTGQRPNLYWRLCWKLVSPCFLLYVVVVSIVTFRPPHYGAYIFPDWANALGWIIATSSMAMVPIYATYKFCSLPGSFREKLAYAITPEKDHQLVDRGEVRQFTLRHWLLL
T1 sequence (P31652 whole entry): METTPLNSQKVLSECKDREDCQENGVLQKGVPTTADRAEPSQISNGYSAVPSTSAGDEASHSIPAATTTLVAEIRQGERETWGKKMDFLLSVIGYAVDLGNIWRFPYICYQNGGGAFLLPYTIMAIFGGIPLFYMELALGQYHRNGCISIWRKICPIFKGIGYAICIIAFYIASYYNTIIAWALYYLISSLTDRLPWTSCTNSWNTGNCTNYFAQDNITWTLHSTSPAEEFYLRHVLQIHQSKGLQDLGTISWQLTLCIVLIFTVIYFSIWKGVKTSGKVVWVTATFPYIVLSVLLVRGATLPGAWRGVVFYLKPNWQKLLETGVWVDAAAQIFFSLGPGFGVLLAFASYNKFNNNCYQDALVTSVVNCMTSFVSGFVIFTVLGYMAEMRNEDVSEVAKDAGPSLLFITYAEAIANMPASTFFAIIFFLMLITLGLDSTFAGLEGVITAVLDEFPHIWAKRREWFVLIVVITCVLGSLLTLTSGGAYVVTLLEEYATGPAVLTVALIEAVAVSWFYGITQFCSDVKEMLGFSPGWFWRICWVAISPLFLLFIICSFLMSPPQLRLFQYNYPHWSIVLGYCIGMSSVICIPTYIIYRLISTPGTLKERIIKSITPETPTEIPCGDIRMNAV

On to `CN[C@@H]1C[C@@H](c2ccc(Cl)c(Cl)c2)c2ccc(OC)cc21`, for which the Ki in test [1] came to 19 nM; in test [2], 0.7 nM; in test [3], 9 nM; in test [4], 34 nM; in test [5] it was 7 nM; in test [6] it was 12 nM.

Take `CN[C@H]1C[C@H](c2ccc(Cl)c(Cl)c2)c2ccc(OC)cc21`: the Ki amounted to 109 nM in test [1]; 600 nM in test [3]; 650 nM in test [4]; 820 nM in test [5]; 600 nM in test [6]; 51 nM in test [7].

For `CNC1CC(c2ccc(Cl)c(Cl)c2)c2ccc(OC)cc21` (cis isomer), the results for the Ki in test [3], in test [5] and in test [7] were 96 nM, 170 nM and 0.3 nM, respectively.

With `CCN(CC)C1CC(c2ccc(Cl)c(Cl)c2)c2ccc(OC)cc21` (cis isomer), the Ki is 26 nM in test [2], 1310 nM in test [3] and > 4700 nM in test [5].

For the compound `CNC1CC(c2ccc(Cl)c(Cl)c2)c2ccc(OC)cc21` (trans isomer), the results for the Ki in test [2], in test [3] and in test [5] were 1.1 nM, 12 nM and 15 nM, respectively.

For the compound `CNC1CC(c2ccc(Cl)c(Cl)c2)c2ccc(O)cc21` (trans isomer), the Ki is 3 nM in test [2], 11 nM in test [3] and 24 nM in test [5].

Take `CCN(CC)C1CC(c2ccc(Cl)c(Cl)c2)c2ccc(O)cc21` (trans isomer): the Ki stood at 0.7 nM in test [2], 40 nM in test [3] and 1330 nM in test [5].

As for `CCN(CC)C1CC(c2ccc(Cl)c(Cl)c2)c2ccc(OC)cc21` (trans isomer), the Ki in test [2] was determined as 1.3 nM; in test [3] it was 140 nM; in test [5], 1010 nM.
